Assay [1] deals with MC38-Nectin-4 tumors. The assay is described as follows: Pharmacodynamics in MC38-Nectin-4 tumors. The assay is classed as in vivo, mouse. The settings on record: 144 hours. The procedure, abridged: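 C57BL/6J-hCD137 mice bore MC38-Nectin-4 tumors. Tumors were harvested 24, 48, 96 and 144 h after test compound 5 mg/kg at 0 and 24 h. Controls were harvested at 144 h: vehicle, a non-CD137-binding analogue (same schedule), or anti-CD137 agonist antibody 2 mg/kg every 3 days. Tumors were assessed by IHC (mouse CD8) and NanoString mRNA profiling.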

Assay [2] concerns the target human CD137 (Homo sapiens, UniProt Q07011). In kind it is cell-based. The settings on record: co-culture with 4T1 cells overexpressing mouse Nectin-4, 6 hours.

human CD137, sequence (Q07011 24-255): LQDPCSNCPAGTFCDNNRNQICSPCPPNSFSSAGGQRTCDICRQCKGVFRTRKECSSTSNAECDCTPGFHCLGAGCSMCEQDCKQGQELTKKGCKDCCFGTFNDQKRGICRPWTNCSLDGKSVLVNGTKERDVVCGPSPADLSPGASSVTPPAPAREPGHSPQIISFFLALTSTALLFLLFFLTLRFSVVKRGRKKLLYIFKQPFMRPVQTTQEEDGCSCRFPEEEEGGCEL

For “anti-CD137 antibody agonist: anti-human 4-1BB therapeutic antibody, urelumab, Creative Biolabs Cat. No. TAB-179”, the “reprogramming of the tumor immune microenvironment (mRNA profiling)” value in assay [1] was “to lesser extent”. In assay [1] (BT7480 or NB-BCY 5 mg/kg at 0 and 24 hours, anti-CD137 antibody agonist 2 mg/kg), the “T cell infiltrates in tumor (CD8 IHC)” value was “increased”. For the same substance, the “CD137 agonism (reporter activity)” value in assay [2] is given as “induced CD137 agonism in a Nectin-4-independent manner”.
